According to ChEMBL document CHEMBL1143367, “Therapeutic index of gramicidin S is strongly modulated by D-phenylalanine analogues at the beta-turn” (J Med Chem, 2009):
*1 amine or outer side, *2 acyl side, *3 side chain or, on linkers, in order; H or OH if unused. Where a SMILES comes first, the peptide text is derived from it. [ ]: non-standard residue; d: D form. X1 = O=C([C@H](N[*:1])C1c2ccccc2-c2ccccc21)[*:2]; d1Nal = N[C@H](Cc1cccc2ccccc12)C(=O)O; d2Nal = N[C@H](Cc1ccc2ccccc2c1)C(=O)O; dTic = O=C(O)[C@H]1Cc2ccccc2CN1; Orn = NCCC[C@H](N)C(=O)O

Tests used:
Conditions in all cases: defibrinated sheep red blood cells, read-out: TI
[1] = Therapeutic index, ratio of HC50 for defibrinated sheep RBC to MIC50 for colistin-resistant Acinetobacter baumannii 19606R
How it was run: (§1)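 TI is HC50/MIC50. For HC50, defibrinated sheep erythrocytes were washed in Hank's medium with 20 mM glucose (pH 7.2), held at 2 × 10^7 cells/mL, and incubated 4 h at 37 °C with peptide in triplicate. After centrifugation, hemoglobin release was read at 550 nm.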

[2] = Therapeutic index, ratio of HC50 for defibrinated sheep RBC to MIC50 for Staphylococcus aureus CECT 240; how it was run: as §1
[3] = Therapeutic index, ratio of HC50 for defibrinated sheep RBC to MIC50 for Listeria monocytogenes CECT 4032; how it was run: as §1

Structure (SMILES): CC(C)C[C@@H]1NC(=O)[C@H](CCCN)NC(=O)[C@H](C(C)C)NC(=O)[C@@H]2CCCN2C(=O)[C@@H](C2c3ccccc3-c3ccccc32)NC(=O)[C@H](CC(C)C)NC(=O)[C@H](CCCN)NC(=O)[C@H](C(C)C)NC(=O)[C@@H]2CCCN2C(=O)[C@@H](C2c3ccccc3-c3ccccc32)NC1=O (cyclo(L[X1]PV[Orn]L[X1]PV[Orn]))
- selectivity ratio [1]: > 0.1

Structure (SMILES): CC(C)C[C@@H]1NC(=O)[C@H](CCCN)NC(=O)[C@H](C(C)C)NC(=O)[C@@H]2CCCN2C(=O)[C@@H](Cc2cccc3ccccc23)NC(=O)[C@H](CC(C)C)NC(=O)[C@H](CCCN)NC(=O)[C@H](C(C)C)NC(=O)[C@@H]2CCCN2C(=O)[C@@H](Cc2cccc3ccccc23)NC1=O (cyclo(L[d1Nal]PV[Orn]L[d1Nal]PV[Orn]))
- selectivity ratio [1]: > 0.1

Structure (SMILES): CC(C)C[C@@H]1NC(=O)[C@H](CCCN)NC(=O)[C@H](C(C)C)NC(=O)[C@@H]2CCCN2C(=O)[C@@H](Cc2ccc3ccccc3c2)NC(=O)[C@H](CC(C)C)NC(=O)[C@H](CCCN)NC(=O)[C@H](C(C)C)NC(=O)[C@@H]2CCCN2C(=O)[C@@H](Cc2ccc3ccccc3c2)NC1=O (cyclo(L[d2Nal]PV[Orn]L[d2Nal]PV[Orn]))
- selectivity ratio [1]: > 0.2

Structure (SMILES): CC(C)C[C@@H]1NC(=O)[C@H](CCCN)NC(=O)[C@H](C(C)C)NC(=O)[C@@H]2CCCN2C(=O)[C@H]2Cc3ccccc3CN2C(=O)[C@H](CC(C)C)NC(=O)[C@H](CCCN)NC(=O)[C@H](C(C)C)NC(=O)[C@@H]2CCCN2C(=O)[C@H]2Cc3ccccc3CN2C1=O (cyclo(L[dTic]PV[Orn]L[dTic]PV[Orn]))
- selectivity ratio [2]: > 10.2
- selectivity ratio [3]: > 6
